Laboratory results taken from ChEMBL document CHEMBL1130387, “Design of a potent combined pseudopeptide endothelin-A/endothelin-B receptor antagonist, Ac-DBhg16-Leu-Asp-Ile-[NMe]Ile-Trp21 (PD 156252): examination of its pharmacokinetic and spectral properties” (J Med Chem, 1997).
Numbered stars: 1 amine (or outer) side, 2 acyl side, 3 side chain; on linkers, the order of the positions; unused ones are H or OH. Square brackets hold non-standard residues; d marks the D form. Peptide text beside a SMILES is read from it. dGly(5-dibenzosuberyl) = N[C@@H](C(=O)O)C1c2ccccc2CCc2ccccc21; X2 = O=C([C@@H](N[*:1])C1c2ccccc2CCc2ccccc21)[*:2]; NMeDip = CN[C@H](C(=O)O)C(c1ccccc1)c1ccccc1; NMeW = CN[C@@H](Cc1c[nH]c2ccccc12)C(=O)O; Dip = N[C@H](C(=O)O)C(c1ccccc1)c1ccccc1; NMeI = CC[C@H](C)[C@H](NC)C(=O)O; NMeD = CN[C@@H](CC(=O)O)C(=O)O

How the values were obtained:
[1] = Stability in rat intestinal perfusate; format: ADME
Outline: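 Stability measured by incubation in rat intestinal perfusate in vitro. Values are the mean of at least three determinations ± SEM from two perfusate preparations. Perfusate leucine aminopeptidase activity was 0.05–0.32 nkat/mL. Degradation was also checked with a potato tuber carboxypeptidase inhibitor added.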

Oryctolagus cuniculus [2] = species: Oryctolagus cuniculus; assay: Ability to antagonize endothelin -1 (ET-1) stimulated vasoconstriction in vitro in rabbit femoral artery; format: functional; settings: read-out: pA2 (converted)
[3] = target: T1, Endothelin receptor type B (Rattus norvegicus, UniProt P21451); assay: Inhibition of binding to Endothelin B receptor of rat cerebellar membranes.; format: cell membranes, Membrane
T1 sequence (P21451 whole entry): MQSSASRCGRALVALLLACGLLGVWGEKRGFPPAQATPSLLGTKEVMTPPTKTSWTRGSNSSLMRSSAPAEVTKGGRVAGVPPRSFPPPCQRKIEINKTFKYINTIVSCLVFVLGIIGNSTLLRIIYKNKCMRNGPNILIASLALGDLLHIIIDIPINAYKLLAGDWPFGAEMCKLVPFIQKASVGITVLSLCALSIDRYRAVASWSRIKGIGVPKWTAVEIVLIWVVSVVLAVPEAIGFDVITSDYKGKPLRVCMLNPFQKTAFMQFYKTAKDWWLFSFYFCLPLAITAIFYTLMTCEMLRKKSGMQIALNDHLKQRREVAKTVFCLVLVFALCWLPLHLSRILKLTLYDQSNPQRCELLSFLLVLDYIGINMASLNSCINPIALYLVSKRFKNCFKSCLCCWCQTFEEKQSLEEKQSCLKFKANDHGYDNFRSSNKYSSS
Outline: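 Competition binding assays: ETA on rabbit renal vascular smooth muscle cells, ETB on rat cerebellar membranes. Each IC50 comes from a single competition experiment with points measured in duplicate. Where more than one IC50 was determined, values are given as mean ± SEM.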

Caco-2 = assay: Permeability in Caco-2 Cell monolayers for the compound; format: functional, cell-based; settings: Homo sapiens
Outline: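 Transport measured across Caco-2 monolayers (human colon adenocarcinoma line that differentiates to an enterocyte-like phenotype). Each value is the mean of three to five cell monolayers, with standard errors.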

Oryctolagus cuniculus [4] = species: Oryctolagus cuniculus; assay: Ability to antagonize […] SRTX-6c stimulated vasoconstriction in vitro in rabbit pulmonary artery; format: functional; settings: read-out: pA2 (converted)

Row | IC50 [3] [µM] | SMILES | half-life [1] [h] | Permeability (10e4*cm min-1) (Caco-2) | other results
1 | > 0.25 | CC[C@H](C)[C@H](NC(=O)[C@@H](NC(=O)[C@H](CC(=O)O)NC(=O)[C@H](CC(C)C)NC(=O)[C@H](NC(C)=O)C(c1ccccc1)c1ccccc1)[C@@H](C)CC)C(=O)CNC(=O)[C@@H](N)Cc1c[nH]c2ccccc12 |  |  | 
2 | 0.08 | CC[C@H](C)[C@H](NC(=O)[C@H](CC(=O)O)NC(=O)[C@H](CC(C)C)NC(=O)[C@@H](NC(C)=O)C(c1ccccc1)c1ccccc1)C(=O)N(C)[C@H](C(=O)N[C@@H](Cc1c[nH]c2ccccc12)C(=O)O)[C@@H](C)CC (Ac-[Dip]LDI[NMeI]W-OH) | 14.6 | 2 | 
3 | > 1 | CC[C@H](C)[C@H](NC(=O)[C@H]([C@@H](C)CC)N(C)C(=O)[C@H](CC(=O)O)NC(=O)[C@H](CC(C)C)NC(=O)[C@@H](NC(C)=O)C(c1ccccc1)c1ccccc1)C(=O)N[C@@H](Cc1c[nH]c2ccccc12)C(=O)O (Ac-[Dip]LD[NMeI]IW-OH) |  |  | 

The remaining lines, values behind:

Row | SMILES | IC50 [3] [µM] | half-life [1] [h] | Permeability (10e4*cm min-1) (Caco-2) | other results
4 | CC[C@H](C)[C@H](NC(=O)[C@H](CC(=O)O)NC(=O)[C@H](CC(C)C)NC(=O)[C@H](NC(C)=O)C1c2ccccc2CCc2ccccc21)C(=O)N(C)[C@H](C(=O)N[C@@H](Cc1c[nH]c2ccccc12)C(=O)O)[C@@H](C)CC |  | 8.97 |  | Kb (Oryctolagus cuniculus [2]): 0.0501 µM
5 | CC[C@H](C)[C@H](NC(=O)[C@H](CC(=O)O)NC(=O)[C@H](CC(C)C)N(C)C(=O)[C@H](NC(C)=O)C(c1ccccc1)c1ccccc1)C(=O)N[C@H](C(=O)N[C@@H](Cc1c[nH]c2ccccc12)C(=O)O)[C@@H](C)CC | 0.6 |  |  | 
6 | CC[C@@H](C)[C@H](C(=O)N[C@@H](Cc1c[nH]c2ccccc12)C(=O)O)N(C)C(=O)[C@@H](NC(=O)[C@@H](CC(=O)O)NC(=O)[C@H](CC(C)C)NC(=O)[C@H](NC(C)=O)C1c2ccccc2CCc2ccccc21)[C@@H](C)CC |  |  | 6.3 | 
7 | CC[C@H](C)[C@H](NC(=O)[C@H](CC(=O)O)NC(=O)[C@H](CC(C)C)NC(=O)[C@@H](NC(C)=O)C(c1ccccc1)c1ccccc1)C(=O)N[C@H](C(=O)N[C@@H](Cc1c[nH]c2ccccc12)C(=O)O)[C@@H](C)CC (Ac-[Dip]LDIIW-OH) |  | 0.302 | 2 | Kb (Oryctolagus cuniculus [4]): 0.501 µM; Kb (Oryctolagus cuniculus [2]): 0.251 µM
8 | CC[C@H](C)[C@H](NC(=O)[C@H](CC(=O)O)NC(=O)[C@H](CC(C)C)NC(=O)[C@@H](NC(C)=O)C(c1ccccc1)c1ccccc1)C(=O)N[C@H](C(=O)N(C)[C@@H](Cc1c[nH]c2ccccc12)C(=O)O)[C@@H](C)CC (Ac-[Dip]LDII[NMeW]-OH) | 11 |  |  | 
9 | CC[C@H](C)[C@H](NC(=O)[C@@H](NC(=O)[C@H](CC(=O)O)N(C)C(=O)[C@H](CC(C)C)NC(=O)[C@@H](NC(C)=O)C(c1ccccc1)c1ccccc1)[C@@H](C)CC)C(=O)N[C@@H](Cc1c[nH]c2ccccc12)C(=O)O (Ac-[Dip]L[NMeD]IIW-OH) | 1.5 |  |  | 
10 | CC[C@H](C)[C@H](NC(=O)[C@H](CC(=O)O)NC(=O)[C@H](CC(C)C)NC(=O)[C@H](C(c1ccccc1)c1ccccc1)N(C)C(C)=O)C(=O)N[C@H](C(=O)N[C@@H](Cc1c[nH]c2ccccc12)C(=O)O)[C@@H](C)CC (Ac-[NMeDip]LDIIW-OH) | 8 |  |  | 
11 | CC[C@H](C)[C@H](NC(=O)[C@H](CC(=O)O)NC(=O)[C@H](CC(C)C)NC(=O)[C@@H](NC(C)=O)C1c2ccccc2CCc2ccccc21)C(=O)N[C@H](C(=O)N[C@@H](Cc1c[nH]c2ccccc12)C(=O)O)[C@@H](C)CC (Ac-[X2]LDIIW-OH) |  |  | 4.7 | 
12 | CC[C@H](C)[C@H](NC(=O)[C@H](CC(=O)O)NC(=O)[C@H](CC(C)C)NC(=O)[C@H](NC(C)=O)C1c2ccccc2CCc2ccccc21)C(=O)N[C@H](C(=O)N[C@@H](Cc1c[nH]c2ccccc12)C(=O)O)[C@@H](C)CC (Ac-[dGly(5-dibenzosuberyl)]LDIIW-OH) |  | 0.177 |  | Kb (Oryctolagus cuniculus [4]): 0.1 µM; Kb (Oryctolagus cuniculus [2]): 0.158 µM
